Data from ChEMBL document CHEMBL1148046, “Marine alkaloids, 15. Two alkaloids, flustramine E and debromoflustramine B, from the marine bryozoan Flustra foliacea” (1994).
The source made the active and inactive calls. The calls are words filed in the database; no cut-off is given here.

Legend:
Bacillus subtilis [1] = test: Antimicrobial activity against Bacillus subtilis at 100 ppm; assay type: functional, organism-based
Pseudomonas aeruginosa = test: Antimicrobial activity against Pseudomonas aeruginosa at 1000 ppm; assay type: functional, organism-based
In short: (§1)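 Compound applied at 1000 ppm in DMSO to each bacterial, fungal or oomycete test organism; activity read as the diameter of the growth-inhibition zone in mm.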

Rhizoctonia solani [2] = test: Antimicrobial activity against Rhizoctonia solani at 1000 ppm; assay type: functional; conditions: read-out: IZ; in short: as §1
Saccharomyces cerevisiae [3] = test: Antimicrobial activity against Saccharomyces cerevisiae at 1000 ppm; assay type: functional; conditions: read-out: IZ; in short: as §1
Globisporangium ultimum = test: Antimicrobial activity against Pythium ultimum at 1000 ppm; assay type: functional, organism-based; in short: as §1
Fusarium oxysporum [4] = test: Antimicrobial activity against Fusarium oxysporum at 1000 ppm; assay type: functional; conditions: read-out: IZ; in short: as §1
Rhizoctonia solani [5] = test: Antimicrobial activity against Rhizoctonia solani at 100 ppm; assay type: functional; conditions: read-out: IZ
Fusarium oxysporum [6] = test: Antimicrobial activity against Fusarium oxysporum at 100 ppm; assay type: functional, organism-based
Botrytis cinerea [7] = test: Antimicrobial activity against Botrytis cinerea at 100 ppm; assay type: functional; conditions: read-out: IZ
Saccharomyces cerevisiae [8] = test: Antimicrobial activity against Saccharomyces cerevisiae at 100 ppm; assay type: functional, organism-based
Rhizoctonia solani [9] = test: Antimicrobial activity against Rhizoctonia solani at 10 ppm; assay type: functional; conditions: read-out: IZ
Botrytis cinerea [10] = test: Antimicrobial activity against Botrytis cinerea at 1000 ppm; assay type: functional; conditions: read-out: IZ; in short: as §1
Bacillus subtilis [11] = test: Antimicrobial activity against Bacillus subtilis at 1000 ppm; assay type: functional; conditions: read-out: IZ; in short: as §1
Botrytis cinerea [12] = test: Antimicrobial activity against Botrytis cinerea at 10 ppm; assay type: functional; conditions: read-out: IZ
Aspergillus niger = test: Antimicrobial activity against Aspergillus niger at 1000 ppm; assay type: functional, organism-based; in short: as §1

Compound: CC(C)=CC[C@@]12CCN(C)[C@@H]1Nc1cc(Br)ccc12 (relative stereo) [FLUSTRAMINE E]
- Activity (Bacillus subtilis [1]): inactive
- Activity (Pseudomonas aeruginosa): inactive
- zone of inhibition at 1000 ppm (Rhizoctonia solani [2]): 10 mm
- zone of inhibition at 1000 ppm (Saccharomyces cerevisiae [3]): 14 mm
- Activity (Globisporangium ultimum): inactive
- zone of inhibition at 1000 ppm (Fusarium oxysporum [4]): 10 mm
- zone of inhibition at 100 ppm (Rhizoctonia solani [5]): 9 mm
- Activity (Fusarium oxysporum [6]): inactive
- zone of inhibition at 100 ppm (Botrytis cinerea [7]): 25 mm
- Activity (Saccharomyces cerevisiae [8]): inactive
- zone of inhibition at 10 ppm (Rhizoctonia solani [9]): 9 mm
- zone of inhibition at 1000 ppm (Botrytis cinerea [10]): 27 mm
- zone of inhibition at 1000 ppm (Bacillus subtilis [11]): 12 mm
- zone of inhibition at 10 ppm (Botrytis cinerea [12]): 21 mm
- Activity (Aspergillus niger): inactive
